# Hits are enriched below; roughly 2.1% of the tested compounds scored in any of these assays.
# APJ agonist: agonists of human apelin receptor APJ, primary screen, CHO-K1 cells, PathHunter beta-arrestin, luminescence; 330,000 compounds, 0.11% hits; 0% DMSO wells, 100% apelin; activation, % at 20 µM;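 active = activation more than six SD over the plate average, tested at 20 µM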;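 also: 0% = DMSO alone and 100% = apelin-13 at 10 nM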
#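 Test system: CHO-K1 APJ beta-arrestin complementation cell line. Amount: cell density 1000 per well. Controls: DMSO negative, 10 nM Apelin-13 positive. Signal: luminescent beta-gal fragment complementation, chemiluminescent substrate. Read-out basis: agonist-driven arrestin binding to APJ. Timing: compound stimulation 90 min at 25 °C, detection 60 min.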
# m5-HT2A agonist: mouse Htr2a agonists via beta-arrestin recruitment, primary screen, cell-based, luminescence. activation, % at 7.6 µM. 360,000 compounds, 0.66% hits. AID 624169, 2012. 5-hydroxytryptamine receptor 2A (Mus musculus), P35363. CHO-K1 mHTR2A beta-arrestin complementation; percent of 30 µM serotonin response;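 active = activation above a run cutoff, the mean activation of all tested compounds plus 3 SD, cut at about 14% in these data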;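 also: 0% = plate median of compound wells and 100% = 30 µM serotonin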
# EBI2 antag: EBI2 receptor antagonists, beta-arrestin recruitment, primary screen, cell-based, luminescence, 7a,25-OHC stimulation, uHTS; AID 651636, 2012; G-protein coupled receptor 183 (Homo sapiens), P32249; 360,000 compounds, 0.81% hits; 7a,25-OHC stimulated; inhibition, % at 5 µM; in the data active = inhibition above about 38%;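 also: enzyme fragment complementation signal reports receptor beta-arrestin coupling in cells; 0% = agonist plus DMSO wells and 100% = wells without agonist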
# CCR6 antagonist: CCR6 receptor antagonists, primary screen, cell-based, CHO-K1, luminescence, beta-arrestin, uHTS. 340,000 compounds, 0.49% hits. CHO-K1 CCR6 PathHunter beta-arrestin, CCL20-stimulated. inhibition, % at 20 µM. C-C chemokine receptor type 6 (Homo sapiens), P51684;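 active = compounds whose inhibition of the agonist-driven luminescence signal at 20 µM reaches about 50%, limit read from the data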;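 also: cells stimulated with CCL20 at 14 nM final; plate controls were DMSO with CCL20 for no effect and DMSO without agonist for full effect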
# Target sequence (P51684 whole entry, looked up): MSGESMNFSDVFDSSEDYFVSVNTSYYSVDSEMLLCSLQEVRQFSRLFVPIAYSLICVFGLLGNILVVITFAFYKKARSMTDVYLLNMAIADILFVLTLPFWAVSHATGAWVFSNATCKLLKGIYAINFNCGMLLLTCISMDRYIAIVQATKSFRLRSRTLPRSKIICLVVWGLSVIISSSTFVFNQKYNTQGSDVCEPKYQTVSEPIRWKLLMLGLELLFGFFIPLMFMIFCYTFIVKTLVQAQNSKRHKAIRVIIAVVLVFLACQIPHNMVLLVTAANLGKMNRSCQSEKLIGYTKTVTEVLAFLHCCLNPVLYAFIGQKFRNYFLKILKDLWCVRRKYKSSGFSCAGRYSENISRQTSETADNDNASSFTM
# CXCR6 inh: CXCR6 receptor inhibitors, primary screen, cell-based, beta-arrestin, luminescence, CHO-K1 PathHunter, 1536-well; C-X-C chemokine receptor type 6 (Homo sapiens), O00574; inhibition, % at 20 µM; 360,000 compounds, 0.36% hits; in the data active = inhibition above about 34%, passing the limit was not always enough;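 also: antagonist mode with CXCL16 agonist at 10 nM final; 0% = 10 nM CXCL16 with DMSO and 100% = unstimulated wells without agonist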
# Target sequence (O00574 whole entry, looked up): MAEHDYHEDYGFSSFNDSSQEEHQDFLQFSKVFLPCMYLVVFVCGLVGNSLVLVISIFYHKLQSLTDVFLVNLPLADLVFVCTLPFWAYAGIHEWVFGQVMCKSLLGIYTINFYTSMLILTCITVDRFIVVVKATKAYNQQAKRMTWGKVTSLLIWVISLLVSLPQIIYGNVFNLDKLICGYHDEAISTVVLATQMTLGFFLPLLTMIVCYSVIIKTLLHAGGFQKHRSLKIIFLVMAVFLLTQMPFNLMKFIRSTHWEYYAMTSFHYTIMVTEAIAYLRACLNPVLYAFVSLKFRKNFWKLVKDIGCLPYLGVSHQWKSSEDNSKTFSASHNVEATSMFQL
# APJ antag: antagonists of human apelin receptor APJ, primary screen, CHO-K1 cells, beta-arrestin complementation, luminescence | P35414 | inhibition, % at 20 µM | 330,000 compounds, 0.32% hits;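 active = inhibition above about 40% at 20 µM, limit read from the data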;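 also: cells challenged with 10 nM apelin-13 agonist together with compound; plate controls were apelin-13 plus DMSO wells for no effect and DMSO wells lacking apelin-13 for full effect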
# CXCR6 confirm: CXCR6 receptor antagonists, confirmation, cell-based, single concentration, beta-arrestin, luminescence; shares compounds with CXCR6 inh; CHO-K1 CXCR6 PathHunter beta-arrestin; inhibition, % at 20 µM; 700 compounds, 65% hits;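 active = mean inhibition over four retests above 40%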;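 also: receptor stimulated with 10 nM CXCL16 agonist; beta-galactosidase fragment complementation upon beta-arrestin recruitment to receptor; plate controls were CXCL16 plus DMSO for no effect and DMSO without CXCL16 for full effect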
# The depositor's hits bear a star; nt = no result given.
SMILES,APJ agonist,m5-HT2A agonist,EBI2 antag,CCR6 antagonist,CXCR6 inh,APJ antag,CXCR6 confirm
Cc1ccc(C(=O)NCCN2CCN(C(=O)c3ccc(C)c(C)c3)CC2)cc1C,-3.8,-9.1,13.3,1.6,3.2,4.5,nt
O=C(NCc1ccc(F)cc1)c1cccc2c1C(=O)c1ccc(Cl)cc1S2(=O)=O,8.2,nt,nt,nt,nt,-25.1,nt
CNC(=O)c1nc[nH]c1C(=O)NC,0.9,-0.5,-2.7,1.5,-8.0,4.8,nt
O=C(Nc1ccccc1)Nc1ncc(C(F)(F)F)cc1Cl,nt,0.8,-6.3,nt,1.6,nt,nt
Cn1ncc(Br)c1C(=O)Nc1c(F)c(F)cc(F)c1F,-1.4,4.9,1.0,5.1,6.0,5.4,nt
O=C(/C=C/c1cccc([N+](=O)[O-])c1)c1ccc([N+](=O)[O-])o1,nt,0.6,8.8,104.8*,95.1*,nt,97.8*
Cc1ccc(C2CC(c3ccccc3)=NN2C(=O)CSc2nnc(-c3ccncc3)n2C)o1 (stereo not given),3.9,3.8,1.1,-20.0,4.0,10.3,nt
COC(=O)c1cc([N+](=O)[O-])c(-n2cncn2)c([N+](=O)[O-])c1,nt,3.2,10.4,96.8*,79.1*,nt,95.8*
Cc1ccc(NC(=O)C2CCN(S(=O)(=O)c3ccc4c(c3)OCCCO4)CC2)nc1,-2.2,-2.1,-8.4,2.0,-11.4,15.7,nt
C[C@@H]1CCC(=O)N(C[C@@H](C)CSc2ccc(Br)cc2)CC1,-2.6,-1.8,5.0,18.8,1.5,0.2,nt
CCC(C)C(CO)NCCCn1cnc2c(OC)ncnc21 (stereo not given),nt,4.5,-7.4,nt,43.3*,nt,8.9
O=C(Nc1nc(-c2ccccn2)cs1)c1ccccc1-n1cnnn1,-3.4,-0.5,-8.8,13.6,12.2,-4.5,nt
Clc1ncccc1-c1nc2ccccc2n1Cc1ccccc1,-4.0,-9.6,6.4,4.3,0.7,21.8,nt
O=C(NCCCN1CCOCC1)c1cc2c(s1)CSC2,-2.6,-1.6,5.0,-6.6,43.9*,12.8,-8.8
CNc1cnn(-c2ccc(C)cc2)c(=O)c1Cl,0.1,-2.8,0.6,0.8,56.1*,-7.0,1.7
Nc1cc(=O)[nH]c(SCC(=O)Nc2ccc(Cl)c(Cl)c2)n1,-4.1,-0.3,0.9,2.8,43.1*,-2.5,5.2
O=C(CSc1nccn1-c1ncc(C(F)(F)F)cc1Cl)c1ccc(Br)cc1,-4.6,-1.1,1.6,73.9*,80.3*,11.9,-0.7
CN(C)/C(=N\S(=O)(=O)c1ccc(Cl)cc1)c1ccc(F)cc1,-2.1,2.1,10.8,5.1,43.3*,11.1,-1.5
COc1ccc(S(=O)(=O)N(C)CC(=O)N2CCOCC2)cc1,-2.2,-0.5,0.1,18.2,-8.3,-11.8,nt
O=C1NC(=Nc2ccccc2Cl)S/C1=C\c1cc([N+](=O)[O-])ccc1O,-5.1,0.4,5.0,35.0,24.6,30.7,nt
COC(=O)c1c(NC(=O)CSc2nnnn2C)sc(C)c1C,-4.0,1.5,-0.9,4.5,3.0,-5.4,nt
CN1c2ccc([N+](=O)[O-])cc2N(C)C1(C)c1ccccc1 (stereo not given),-8.6,-5.7,16.9,54.2*,42.7*,28.3,38.1
O=C1C=CC(=O)N1c1ccc2c(c1)C(NC(=O)C(F)(F)F)c1ccccc1-2 (stereo not given),nt,2.8,15.9,108.4*,78.9*,nt,32.5
O=C(c1ccc(Br)s1)N1CCN(c2ncccn2)CC1,-5.2,-0.1,-4.7,5.7,41.4*,-8.8,2.7
CCS(=O)(=O)N1CCC(c2nc3ccccc3[nH]2)CC1,-3.1,-2.2,-14.1,-7.5,2.2,3.3,nt
SMILES,APJ agonist,m5-HT2A agonist,EBI2 antag,CCR6 antagonist,CXCR6 inh,APJ antag,CXCR6 confirm
CC(NC(=O)/C(C#N)=C/c1ccco1)c1ccccc1 (stereo not given),0.6,0.0,0.1,3.7,7.0,-3.5,nt
O=C(COC(=O)C1CCN(S(=O)(=O)c2cccs2)CC1)c1cc2ccccc2o1,-11.7,-6.9,14.9,74.4*,34.3*,36.6,41.8*
CCOC(=O)c1ccc(NC(=S)NC(=O)c2cncc(Br)c2)cc1,-7.4,5.8,0.5,59.5*,42.0*,37.7,21.3
COCC1CCCCN1C(=O)c1ccc2oc(CCc3ccccc3)nc2c1 (stereo not given),-3.7,-4.7,0.3,3.0,36.7*,2.4,22.3
CC(C)C[C@H](N)c1nnc(S(=O)(=O)Cc2cccc(F)c2)o1,0.1,-4.6,-3.5,12.8,12.9,-0.9,nt
O=[N+]([O-])c1ccc(Sc2nc3ccccc3o2)c([N+](=O)[O-])c1,9.2,2.3,-52.8,43.3,43.4*,-77.7,45.8*
O=C(Nc1cccnc1)c1sc2cccc(F)c2c1Cl,-0.5,-3.3,-10.8,-11.1,3.7,6.2,nt
CCCCOC(=O)CSc1nc(N)c(C#N)c(-c2ccc(OCC)cc2)c1C#N,-0.5,4.6,21.2,8.5,7.8,3.2,nt
COc1ccc(Nc2ncccc2C(=O)O)cc1,0.5,-2.8,-3.1,-34.6,69.5*,-1.4,17.4
CCOC(=O)N1CCN(C(=O)C[C@@H]2C[C@@]3(C(=O)OC)CCCCC=C3N(Cc3ccc(Cl)cc3Cl)C2=O)CC1,nt,-4.4,15.7,nt,1.3,nt,nt
COc1cc(/C=C/C(O)=C/C(=O)/C=C/c2ccc(O)cc2)ccc1O,-9.1,-5.7,13.1,60.9*,40.2*,3.9,44.8*
COc1ccccc1NC(=O)c1ccc(NC(=O)COC(=O)c2cncc(Br)c2)cc1,-1.4,3.6,1.6,-0.6,-1.3,14.1,nt
O=[N+]([O-])c1cc2no[n+]([O-])c2cc1N1CCCCC1,nt,-7.0,-29.8,106.2*,99.6*,nt,93.3*
Cn1c(=O)c2c(-c3ccccc3)n(N3CCOCC3)cc2n(C)c1=O,0.3,3.4,-8.3,-16.6,2.9,32.4,nt
COc1ccccc1CNC(=O)COC(=O)Cc1c[nH]c2ccccc12,4.3,-7.2,3.5,3.6,-15.5,5.1,nt
CNC[C@@H](CC1CCCCC1)NC[C@H](CC(C)C)NCCc1cccc(C(F)(F)F)c1,-8.4,4.3,-11.5,40.6,42.2*,15.5,37.2
COc1ccc(NC(=S)NNc2ccc([N+](=O)[O-])cc2S(=O)(=O)Nc2ccc(C)cc2C)cc1,0.0,2.1,13.9,77.2*,49.2*,0.9,56.4*
COc1ccc2nc(NC(=O)/C=C/c3ccc4c(c3)OCO4)sc2c1,-0.8,nt,nt,nt,nt,-20.4,nt
CCCCCCCCCCOC(=O)Cn1c(COc2ccc(Cl)cc2)[n+](C)c2ccccc21,-2.9,-3.1,12.1,13.1,40.6*,36.8,-8.5
Cc1cc2nc(-c3cccc(Cl)c3)c(CC(C)(C)C)n2c(C)c1Br,nt,2.0,-14.2,nt,-1.7,nt,nt

# From PubChem
